Experimental findings from ChEMBL document CHEMBL3576799, “Aranciamycins I and J, Antimycobacterial Anthracyclines from an Australian Marine-Derived Streptomyces sp” (J Nat Prod, 2015) are described below.

For experiment [1], the system named is HepG2. The experiment is described as follows: Cytotoxicity against human HepG2 cells assessed as growth inhibition after 48 hrs by MTT assay. Format: functional, cell-based. As to conditions: HepG2, 48 h. The method in brief:
(§1)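 Modified MTT assay on adherent human cancer lines: SW620 (epithelial-like colorectal carcinoma), NCI-H460 (epithelial-like lung carcinoma), KB-3-1 (epithelial-like cervix carcinoma) and HepG2 (hepatocellular carcinoma). Output given as IC50.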
On the technique in general: Tetrazolium assays rely on reduction of a dye to a coloured formazan, in cell work by metabolically active cells.

Experiment [2] deals with Bacillus spizizenii. The experiment is described as follows: Antibacterial activity against Bacillus subtilis ATCC 6633 after 24 hrs by spectrophotometric analysis. Particulars: ATCC 6633, 24 h. The format is functional, organism-based.
Experiment [3] relates to Staphylococcus aureus. Description: Antibacterial activity against Staphylococcus aureus ATCC 9144 after 24 hrs by spectrophotometric analysis. The format is functional, organism-based. Particulars: ATCC 9144, 24 h.
In experiment [4] the test system is Bacillus subtilis. Description: Antibacterial activity against Bacillus subtilis ATCC 6051 after 24 hrs by spectrophotometric analysis. The format is functional, organism-based. Particulars: ATCC 6051, 24 h.
Experiment [5] concerns SW-620. The experiment is described as follows: Cytotoxicity against human SW620 cells assessed as growth inhibition after 48 hrs by MTT assay. Format: functional, cell-based. Particulars: SW-620, 48 h. The method in brief: as §1
Experiment [6] concerns Staphylococcus aureus. Description: Antibacterial activity against Staphylococcus aureus ATCC 25923 after 24 hrs by spectrophotometric analysis. Particulars: ATCC 25923, 24 h. The format is functional, organism-based.
For experiment [7], the system named is NCI-H460. Description: Cytotoxicity against human NCI-H460 cells assessed as growth inhibition after 48 hrs by MTT assay. Format: functional, cell-based. As to conditions: NCI-H460, 48 h. The method in brief:
as §1

Experiment [8] in a line: Cytotoxicity against human KB-3-1 cells assessed as growth inhibition after 48 hrs by MTT assay. As to conditions: KB 3-1, 48 h. The format is functional, cell-based. The method in brief:
as §1

In experiment [9] the test system is Pseudomonas aeruginosa. Description: Antibacterial activity against Pseudomonas aeruginosa ATCC 10145 after 24 hrs by spectrophotometric analysis. Format: functional, organism-based. Particulars: ATCC 10145, 24 h.
Experiment [10] relates to Escherichia coli. Description: Antibacterial activity against Escherichia coli ATCC 11775 after 24 hrs by spectrophotometric analysis. As to conditions: DSM 30083 = JCM 1649 = ATCC 11775, 24 h. Format: functional, organism-based.
The subject of experiment [11] is Candida albicans. The experiment is described as follows: Antifungal activity against Candida albicans ATCC 90028 after 48 hrs by spectrophotometric analysis. Format: functional, organism-based. As to conditions: ATCC 90028, 48 h.

What is called pIC50 is the negative decadic logarithm of the IC50, by convention in mol/L. A word on the MIC: it is the smallest concentration in the dilution series that meets the test's criterion for growth inhibition. Read a high MIC as weaker potency.

pIC50: −log10 of the molar value. Converted amounts (≈) assume the structure as drawn.

For `CO[C@H]1[C@H](O[C@H]2C[C@](C)(O)Cc3cc4c(c(O)c32)C(=O)c2c(O)cccc2C4=O)O[C@@H](C)[C@H](O)[C@H]1O`, the pIC50 in experiment [1] is < 4.52; in [2], 5.62; in experiment [3], < 4.52; in experiment [4] it was 5.55; in experiment [5], < 4.52; in experiment [6], < 4.52. In addition, the negative-log IC50 (pIC50) in experiment [7], in [8], in experiment [9], in experiment [10] and in [11] was < 4.52 in each case. Further, the MIC is 7.5 µM (≈ 3.75 µg/mL) in [2]; > 30 µM in experiment [3]; 7.5 µM (≈ 3.75 µg/mL) in experiment [4]; > 30 µM in experiment [6]; > 30 µM in experiment [9]; > 30 µM in experiment [10]. Further, the MIC in experiment [11] was > 30 µM.
Take `CO[C@H]1[C@H](O[C@@H]2c3c(cc4c(c3O)C(=O)c3c(O)cccc3C4=O)C(=O)[C@@](C)(O)[C@H]2OC)O[C@@H](C)[C@H](O)[C@H]1O` [ARANCIAMYCIN]: the pIC50 was 4.74 in experiment [1]; 5.24 in experiment [2]; < 4.52 in experiment [3]; 5.22 in experiment [4]; < 4.52 in experiment [5]; < 4.52 in experiment [6]. Besides, the negative-log IC50 (pIC50) in [7], in [8], in experiment [9], in [10] and in experiment [11] was < 4.52 in each case. Further, the minimum inhibitory concentration (MIC) in experiment [2] was 15 µM (≈ 8.17 µg/mL); in [3], > 30 µM; in [4], 15 µM (≈ 8.17 µg/mL); in [6], > 30 µM; in [9] it was > 30 µM; in experiment [10], > 30 µM. Moreover, the minimum inhibitory concentration (MIC) in experiment [11] was > 30 µM.
For the compound `C[C@@H]1O[C@@H](O[C@H]2C[C@](C)(O)Cc3cc4c(c(O)c32)C(=O)c2c(O)cccc2C4=O)[C@H](O)[C@H](O)[C@H]1O`, the negative-log IC50 (pIC50) in experiment [1] was 4.92; in experiment [2] it was 5.52; in [3] it was < 4.52; in experiment [4] it was 5.96; in experiment [5] it was 5.12; in experiment [6] it was < 4.52. Besides, the pIC50 is 5.05 in [7]; < 4.52 in experiment [8]; < 4.52 in experiment [9]; < 4.52 in experiment [10]; < 4.52 in [11]. For the same compound, the MIC in experiment [2] was 7.5 µM (≈ 3.65 µg/mL); in experiment [3], > 30 µM; in [4], 3.7 µM (≈ 1.8 µg/mL); in experiment [6], > 30 µM; in experiment [9], > 30 µM; in [10] it was > 30 µM. For the same compound, the MIC in experiment [11] was > 30 µM.
As to `CO[C@H]1[C@H](O[C@H]2C[C@](C)(O)C(=O)c3cc4c(c(O)c32)C(=O)c2c(O)cccc2C4=O)O[C@@H](C)[C@H](O)[C@H]1O`, the pIC50 in experiment [1] is 4.92; in [2], 5.55; in [3] it was < 4.52; in experiment [4] it was 5.62; in experiment [5], 5.00; in experiment [6], < 4.52. Also, the pIC50 in [7], in experiment [8], in [9], in experiment [10] and in experiment [11] was < 4.52 in each case. Further, the MIC was 7.5 µM (≈ 3.86 µg/mL) in experiment [2]; > 30 µM in experiment [3]; 7.2 µM (≈ 3.7 µg/mL) in [4]; > 30 µM in [6]; > 30 µM in experiment [9]; > 30 µM in experiment [10]. The MIC in experiment [11] was > 30 µM.
